The source made the active and inactive calls. The calls are words filed in the database; no cut-off is given here.
Assays:
[1] = system: PC-12; experiment: Induction of neurite outgrowth in rat PC12 cells at 0.26 ug/ml incubated for 24 hrs by microscopic analysis; format: functional, cell-based
Summary of the method: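 PC12 cells (2,000/well, collagen I) were treated for 24 h in DMEM with 1% FBS, 1% horse serum and 10 ng/mL NGF containing substance, then cultured 24 h in the same medium without Aβ. Cells were imaged by microscopy before the viability read-out. Cells with neurites equal to, twice, or more than twice the cell length were counted.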

[2] = system: PC-12; experiment: Neuroprotective activity against amyloid beta (1 to 40 residues)-induced toxicity in rat PC12 cells at 0.26 ug/mL pretreated for 24 hrs followed by 1 uM amyloid beta (1 to 40 residues) challenge and measured after 24 hrs by WST-8 assay
[3] = system: PC-12; experiment: Induction of cell proliferation in rat PC12 cells assessed as increase in cell viability at 0.26 ug/ml after 24 hrs in presence of 10 ng/ml NGF by WST-8 assay; format: functional, cell-based
Summary of the method: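 PC12 cells were seeded at 2,000 cells/well on type I collagen and grown 24 h in DMEM with 10% FBS and 10% horse serum at 37 °C, 5% CO₂. They were then given 24 h in DMEM with 1% FBS, 1% horse serum and 10 ng/mL NGF plus substance, followed by 24 h without Aβ. Viability was read by 10% WST-8 for 1–2 h at A450, relative to 0.004% DMSO vehicle.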

SMILES | Activity [1] | Activity [2] | Activity [3]
CC(C)(C)[C@@]12C[C@@H]3OC(=O)C[C@]3(C(=O)O1)[C@@]21[C@H](OC(=O)c2ccc(Br)cc2)OC(=O)[C@@H]1OC(=O)c1ccc(Br)cc1 | Active | Active | –
CC(=O)O[C@@H]1OC(=O)[C@H](OC(C)=O)[C@]12[C@@]13CC(=O)O[C@H]1C[C@]2(C(C)(C)C)OC3=O | Active | Active | Active
CC(C)(C)[C@]1(O)C[C@@H]2OC(=O)C[C@@]23C(=O)O[C@@H]2OC(=O)[C@H](O)[C@]213 | Active | Active | Active
CC(C)(C)[C@]1(O)C[C@@H]2OC(O)C[C@]2(CO)[C@@]12COC[C@@H]2O (stereo partly drawn) | inactive | inactive | Active
CC(C)(C)C1=C(C=O)[C@](CC(=O)OCc2ccccc2)(C(=O)OCc2ccccc2)C=C1 | Active | Active | –

Source: ChEMBL document CHEMBL4610011, “Bilobalide and PC12 cells: A structure activity relationship study” (Bioorg Med Chem, 2020)
